ChEMBL document CHEMBL2375359, “Synthesis and antibacterial evaluation of novel pleuromutilin derivatives” (2013)
Values after ≈ are worked out from the molar mass of the structure shown.

Tests used:
Type in all cases: functional
[1] = system: Streptococcus agalactiae; assay: Antibacterial activity against Streptococcus agalactiae at 80 ug/ml after 24 hrs by Oxford cup assay; conditions: read-out: IZ
Summary of the method: (§1)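 Oxford cup diffusion with clinical isolates. Inoculum made in 0.9% saline to a McFarland standard and spread evenly on nutrient agar. Compound solutions, prepared as for the agar dilution test, were added at the stated concentration to Oxford cups set equidistant on the agar surface. Inhibition zones were measured after 24 h at 37 °C.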

[2] = system: Streptococcus agalactiae; assay: Antibacterial activity against Streptococcus agalactiae at 160 ug/ml after 24 hrs by Oxford cup assay; conditions: read-out: IZ; summary of the method: as §1
[3] = system: Escherichia coli; assay: Antibacterial activity against Escherichia coli at 80 ug/ml after 24 hrs by Oxford cup assay; conditions: read-out: IZ; summary of the method: as §1
[4] = system: Streptococcus agalactiae; assay: Antibacterial activity against Streptococcus agalactiae at 320 ug/ml after 24 hrs by Oxford cup assay; conditions: read-out: IZ; summary of the method: as §1
[5] = system: Escherichia coli; assay: Antibacterial activity against Escherichia coli at 160 ug/ml after 24 hrs by Oxford cup assay; conditions: read-out: IZ; summary of the method: as §1
[6] = system: Escherichia coli; assay: Antibacterial activity against Escherichia coli at 320 ug/ml after 24 hrs by Oxford cup assay; conditions: read-out: IZ; summary of the method: as §1
[7] = system: Staphylococcus epidermidis; assay: Antibacterial activity against methicillin-resistant Staphylococcus epidermidis at 80 ug/ml after 24 hrs by Oxford cup assay; conditions: read-out: IZ
Summary of the method: (§2)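 Oxford cup diffusion: clinical isolate inoculum in 0.9% saline set by McFarland standard, spread evenly on nutrient agar. Cups placed equidistant on the surface and filled with compound solutions prepared as for the agar dilution test, at several concentrations. Inhibition zone measured after 24 h at 37 °C.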

[8] = system: Staphylococcus epidermidis; assay: Antibacterial activity against methicillin-resistant Staphylococcus epidermidis at 160 ug/ml after 24 hrs by Oxford cup assay; conditions: read-out: IZ; summary of the method: as §2
[9] = system: Staphylococcus epidermidis; assay: Antibacterial activity against methicillin-resistant Staphylococcus epidermidis at 320 ug/ml after 24 hrs by Oxford cup assay; conditions: read-out: IZ; summary of the method: as §2
[10] = system: Staphylococcus aureus; assay: Antibacterial activity against methicillin-resistant Staphylococcus aureus at 80 ug/ml after 24 hrs by Oxford cup assay; conditions: read-out: IZ; summary of the method: as §2
[11] = system: Staphylococcus aureus; assay: Antibacterial activity against methicillin-resistant Staphylococcus aureus at 160 ug/ml after 24 hrs by Oxford cup assay; conditions: read-out: IZ; summary of the method: as §2
[12] = system: Staphylococcus aureus; assay: Antibacterial activity against methicillin-resistant Staphylococcus aureus at 320 ug/ml after 24 hrs by Oxford cup assay; conditions: read-out: IZ; summary of the method: as §2
[13] = system: Streptococcus agalactiae; assay: Antibacterial activity against Streptococcus agalactiae after 48 hrs by agar dilution method
Summary of the method: (§3)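 Agar dilution per NCCLS on clinical isolates. 2-fold serial dilutions of compound (2 mL) mixed into 18 mL hot Mueller-Hinton agar. Inoculum from blood slants, adjusted to approx. 10⁵–10⁶ cfu/mL in sterile 0.90% NaCl, then spotted onto the plates. Incubated 36.5 °C, 48 h. MIC is the lowest concentration giving complete growth inhibition. Run in triplicate at pH 7.40.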

[14] = system: Escherichia coli; assay: Antibacterial activity against Escherichia coli after 48 hrs by agar dilution method; summary of the method: as §3
[15] = system: Staphylococcus epidermidis; assay: Antibacterial activity against methicillin-resistant Staphylococcus epidermidis after 48 hrs by agar dilution method
Summary of the method: (§4)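 Agar dilution per NCCLS: 2-fold serial dilutions incorporated into hot Mueller-Hinton agar. Clinical isolates grown from blood slants, suspended in sterile 0.90% NaCl to about 10⁵–10⁶ cfu/mL, spotted onto plates. Incubation 36.5 °C, 48 h. MIC taken as the lowest concentration giving complete growth inhibition. Run in triplicate at pH 7.40.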

[16] = system: Staphylococcus aureus; assay: Antibacterial activity against methicillin-resistant Staphylococcus aureus after 48 hrs by agar dilution method; summary of the method: as §4

Structure (SMILES) | zone of inhibition at 80 µg/mL [1] | zone of inhibition at 160 µg/mL [2] | zone of inhibition at 80 µg/mL [3] | zone of inhibition at 320 µg/mL [4] | zone of inhibition at 160 µg/mL [5] | zone of inhibition at 320 µg/mL [6] | zone of inhibition at 80 µg/mL [7] | zone of inhibition at 160 µg/mL [8] | zone of inhibition at 320 µg/mL [9] | zone of inhibition at 80 µg/mL [10] | zone of inhibition at 160 µg/mL [11] | zone of inhibition at 320 µg/mL [12] | MIC [13] | MIC [14] | MIC [15] | MIC [16]
C=C[C@]1(C)C[C@@H](OC(=O)CSC(C)(C)CNC(=O)c2ccccc2Cl)[C@]2(C)[C@H](C)CC[C@]3(CCC(=O)[C@H]32)[C@@H](C)[C@@H]1O | 10.6 mm | 11.2 mm | 11.3 mm | 10.8 mm | 11.9 mm | 14.5 mm | 11.4 mm | 12.2 mm | 13.4 mm | 14.1 mm | 12.2 mm | 14.2 mm | 8 µg/mL (≈ 13.2 µM) | 4 µg/mL (≈ 6.62 µM) | 1 µg/mL (≈ 1.65 µM) | 0.5 µg/mL (≈ 0.827 µM)
C=C[C@]1(C)C[C@@H](OC(=O)CSC(C)(C)CNC(=O)c2cccc(N)c2)[C@]2(C)[C@H](C)CC[C@]3(CCC(=O)[C@H]32)[C@@H](C)[C@@H]1O | 8.86 mm | 9.8 mm | 9.94 mm | 9.66 mm | 12.5 mm | 10.7 mm | 9.63 mm | 9.72 mm | 11.2 mm | 9.56 mm | 10.8 mm | 10.2 mm | 0.5 µg/mL (≈ 0.855 µM) | 8 µg/mL (≈ 13.7 µM) | 1 µg/mL (≈ 1.71 µM) | 2 µg/mL (≈ 3.42 µM)
C=C[C@]1(C)C[C@@H](OC(=O)CSC(C)(C)CNC(=O)c2ccc(N)cc2)[C@]2(C)[C@H](C)CC[C@]3(CCC(=O)[C@H]32)[C@@H](C)[C@@H]1O | 10.9 mm | 11.6 mm | 18.1 mm | 11.4 mm | 17.8 mm | 18.8 mm | 17.3 mm | 18.1 mm | 17.9 mm | 20.6 mm | 21.6 mm | 22.2 mm | 0.5 µg/mL (≈ 0.855 µM) | 2 µg/mL (≈ 3.42 µM) | 0.5 µg/mL (≈ 0.855 µM) | 0.25 µg/mL (≈ 0.427 µM)
C=C[C@]1(C)C[C@@H](OC(=O)CSC(C)(C)CNC(=O)c2ccccc2N)[C@]2(C)[C@H](C)CC[C@]3(CCC(=O)[C@H]32)[C@@H](C)[C@@H]1O | 12 mm | 11.8 mm | 13.1 mm | 11.9 mm | 13.7 mm | 13.8 mm | 15.3 mm | 16 mm | 17.4 mm | 16.6 mm | 18.9 mm | 19.6 mm | 0.5 µg/mL (≈ 0.855 µM) | 2 µg/mL (≈ 3.42 µM) | 0.5 µg/mL (≈ 0.855 µM) | 1 µg/mL (≈ 1.71 µM)
C=C[C@]1(C)C[C@@H](OC(=O)CSCCN(CC)CC)[C@]2(C)[C@H](C)CC[C@]3(CCC(=O)[C@H]32)[C@@H](C)[C@@H]1O [TIAMULIN] | 11.1 mm | 11.4 mm | 15.2 mm | 12.3 mm | 16.5 mm | 18.3 mm | 14.5 mm | 15.6 mm | 16.4 mm | 16.5 mm | 17.6 mm | 18.3 mm | 2 µg/mL (≈ 4.05 µM) | 2 µg/mL (≈ 4.05 µM) | 2 µg/mL (≈ 4.05 µM) | 0.5 µg/mL (≈ 1.01 µM)
C=C[C@]1(C)C[C@@H](OC(=O)CSC(C)(C)CNC(=O)OCC(C)C)[C@]2(C)[C@H](C)CC[C@]3(CCC(=O)[C@H]32)[C@@H](C)[C@@H]1O | 9.85 mm | 9.01 mm | 9.91 mm | 10.2 mm | 9.55 mm | 10.3 mm | 10.6 mm | 11 mm | 11.1 mm | 9.64 mm | 9.56 mm | 10.9 mm | 4 µg/mL (≈ 7.07 µM) | 16 µg/mL (≈ 28.3 µM) | 8 µg/mL (≈ 14.1 µM) | 2 µg/mL (≈ 3.53 µM)
C=C[C@]1(C)C[C@@H](OC(=O)CSC(C)(C)CNC(=O)c2ccc(OC)cc2)[C@]2(C)[C@H](C)CC[C@]3(CCC(=O)[C@H]32)[C@@H](C)[C@@H]1O | 16 mm | 15.9 mm | 15.7 mm | 16.6 mm | 17.1 mm | 18.5 mm | 14.4 mm | 15.2 mm | 18.3 mm | 15.3 mm | 18.4 mm | 19.7 mm | 0.5 µg/mL (≈ 0.834 µM) | 1 µg/mL (≈ 1.67 µM) | 2 µg/mL (≈ 3.33 µM) | 0.25 µg/mL (≈ 0.417 µM)
